Assay results published in ChEMBL document CHEMBL1144570, “C6-(N,N-butyl-methyl-heptanamide) derivatives of estrone and estradiol as inhibitors of type 1 17beta-hydroxysteroid dehydrogenase: Chemical synthesis and biological evaluation” (2007).
Active and inactive are the calls of the source. The calls are words filed in the database; no cut-off is given here.

Experiments:
MCF7 [1] = assay: Increase in cell growth of estrogen-starved ER expressing MCF7 cells at 1 uM relative to control after 10 days; type: functional, Homo sapiens
In short: (§1)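 Cells were moved to medium with insulin (50 ng/mL) and 5% dextran-coated charcoal-treated FBS to remove estrogens, then seeded at 3000 cells/well. After 48 h, inhibitor dilutions in growth medium were added, with medium replaced every 2 days. Cells were grown 10 days in triplicate. Growth was read with the CellTiter 96 AQueous assay and expressed as % of control (100%).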

MCF7 [2] = assay: Increase in cell growth of estrogen-starved ER expressing MCF7 cells at 0.01 uM relative to control after 10 days; type: functional, Homo sapiens; in short: as §1
[3] = biological target: T1, 17-beta-hydroxysteroid dehydrogenase type 1 (Homo sapiens) (UniProt P14061); assay: Inhibition of 17beta-HSD1 over-expressed in intact HEK293 cells at 10 uM; type: cell-based
T1 sequence (whole entry): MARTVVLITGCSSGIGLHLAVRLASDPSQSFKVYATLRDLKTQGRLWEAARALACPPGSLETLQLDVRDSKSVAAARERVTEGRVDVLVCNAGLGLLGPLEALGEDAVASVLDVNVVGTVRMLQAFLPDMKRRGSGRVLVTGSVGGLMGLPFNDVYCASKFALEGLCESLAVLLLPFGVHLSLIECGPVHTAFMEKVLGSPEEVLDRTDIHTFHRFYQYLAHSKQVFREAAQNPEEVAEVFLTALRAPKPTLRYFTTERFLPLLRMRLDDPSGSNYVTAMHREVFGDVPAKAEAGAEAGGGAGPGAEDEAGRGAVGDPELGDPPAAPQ
In short: (§2)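 Transfected HEK-293 cells expressing type 1 17β-HSD were plated at 5000 cells/well. Inhibitors were added in ethanol and incubated 24 h. [4-14C]-E1 (60 nM) was then added for 15 min. Labelled E1 and E2 were extracted from the medium and quantified. Values are the mean of five experiments in quadruplicate, SD < ±8%.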

[4] = biological target: T1, 17-beta-hydroxysteroid dehydrogenase type 1 (Homo sapiens); assay: Inhibition of 17beta-HSD1 over-expressed in intact HEK293 cells at 1 uM; type: cell-based; in short: as §2
[5] = biological target: T1, 17-beta-hydroxysteroid dehydrogenase type 1 (Homo sapiens); assay: Inhibition of 17beta-HSD1 over-expressed in intact HEK293 cells at 0.1 uM; type: cell-based; in short: as §2
[6] = biological target: T1, 17-beta-hydroxysteroid dehydrogenase type 1 (Homo sapiens); assay: Inhibition of 17beta-HSD1 over-expressed in intact T47D cells at 10 uM; type: cell-based
In short: (§3)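 Intact T-47D cells, which express endogenous type 1 17β-HSD, were seeded at 3×10^4 cells/well in proliferation assay medium. After 48 h, [4-14C]-E1 (60 nM) and inhibitor in ethanol (0.5% v/v) were added in fresh medium for 24 h. Labelled E1 and E2 were extracted and quantified. Values are the mean of two experiments in triplicate, SD < ±5%.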

[7] = biological target: T1, 17-beta-hydroxysteroid dehydrogenase type 1 (Homo sapiens); assay: Inhibition of 17beta-HSD1 over-expressed in intact T47D cells at 1 uM; type: cell-based; in short: as §3
[8] = biological target: T1, 17-beta-hydroxysteroid dehydrogenase type 1 (Homo sapiens); assay: Inhibition of 17beta-HSD1 over-expressed in intact T47D cells at 0.1 uM; type: cell-based; in short: as §3
[9] = biological target: T2, 3-keto-steroid reductase/17-beta-hydroxysteroid dehydrogenase 7 (Homo sapiens) (UniProt P56937); assay: Inhibition of 17beta-HSD7 over-expressed in intact HEK293 cells at 10 uM; type: cell-based
T2 sequence (whole entry): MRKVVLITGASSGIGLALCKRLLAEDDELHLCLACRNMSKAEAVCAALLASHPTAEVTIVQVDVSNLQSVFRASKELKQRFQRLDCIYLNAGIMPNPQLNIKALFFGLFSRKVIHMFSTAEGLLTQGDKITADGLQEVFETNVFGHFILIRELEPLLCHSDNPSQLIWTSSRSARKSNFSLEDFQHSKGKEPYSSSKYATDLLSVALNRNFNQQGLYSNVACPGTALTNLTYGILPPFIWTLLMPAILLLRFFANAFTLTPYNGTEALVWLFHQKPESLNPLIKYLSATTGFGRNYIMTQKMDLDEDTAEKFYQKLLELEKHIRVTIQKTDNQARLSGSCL
In short: (§4)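 Intact transfected HEK-293 cells expressing type 7 17β-HSD. Inhibition of reductive conversion of E1 (60 nM) to E2. One run in triplicate, SD < ±5%.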

[10] = biological target: T2, 3-keto-steroid reductase/17-beta-hydroxysteroid dehydrogenase 7 (Homo sapiens); assay: Inhibition of 17beta-HSD7 over-expressed in intact HEK293 cells at 1 uM; type: cell-based; in short: as §4
[11] = biological target: T3, Very-long-chain 3-oxoacyl-CoA reductase (Homo sapiens) (UniProt Q53GQ0); assay: Inhibition of 17beta-HSD12 over-expressed in intact HEK293 cells at 10 uM; type: cell-based
T3 sequence (whole entry): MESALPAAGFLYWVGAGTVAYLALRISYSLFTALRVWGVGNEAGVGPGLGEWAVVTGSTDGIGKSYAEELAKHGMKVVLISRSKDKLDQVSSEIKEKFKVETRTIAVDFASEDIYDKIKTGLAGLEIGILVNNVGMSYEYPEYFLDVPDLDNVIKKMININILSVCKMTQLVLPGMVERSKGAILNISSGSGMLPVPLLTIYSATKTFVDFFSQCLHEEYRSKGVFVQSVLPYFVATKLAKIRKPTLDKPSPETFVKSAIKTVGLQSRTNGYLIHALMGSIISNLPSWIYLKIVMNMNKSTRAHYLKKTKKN
In short: (§5)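 Transfected HEK-293 cells expressing type 12 17β-HSD were plated at 1.5×10^5 cells/well. Inhibitor in ethanol plus [4-14C]-E1 (60 nM) were added in fresh medium for 24 h. E1 to E2 conversion was quantified after steroid extraction. Values are the mean of two experiments in triplicate, SD < ±5%.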

[12] = biological target: T3, Very-long-chain 3-oxoacyl-CoA reductase (Homo sapiens); assay: Inhibition of 17beta-HSD12 over-expressed in intact HEK293 cells at 1 uM; type: cell-based; in short: as §5
T47D [13] = assay: Increase in cell growth of estrogen-starved ER expressing T47D cells at 0.01 uM relative to control after 10 days; type: functional, Homo sapiens; in short: as §1
T47D [14] = assay: Effect on cell proliferation of estrogen-starved ER expressing T47D cells at 1 uM relative to control after 10 days; type: functional, cell-based; details: Homo sapiens; in short: as §1
[15] = biological target: T1, 17-beta-hydroxysteroid dehydrogenase type 1 (Homo sapiens); assay: Inhibition of 17beta-HSD1 over-expressed in intact HEK293 cells; type: cell-based
In short: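 Transfected HEK-293 cells overexpressing type 1 17β-HSD, plated at 5000 cells/well, given ethanolic inhibitor solutions and incubated 24 h. [4-14C]-E1 (60 nM) then added for 15 min. Labelled E1 and E2 extracted from medium and quantified, giving percent inhibition of E1→E2 reduction at 10, 1 and 0.1 μM. Mean of five experiments in quadruplicate.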

T47D [16] = assay: Decrease in cell growth of estrogen-starved ER expressing T47D cells after 10 days relative to control; type: functional, cell-based; details: Homo sapiens; in short: as §1
[17] = biological target: T1, 17-beta-hydroxysteroid dehydrogenase type 1 (Homo sapiens); assay: Inhibition of 17beta-HSD1 overexpressed in homogenated HEK293 cells at 1 uM; type: cell-based
In short: (§6)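 Homogenate of HEK-293 cells overexpressing type 1 17β-HSD. Reductive conversion of E1 (100 nM) to E2 with NADH cofactor. Percent inhibition from one run in triplicate, SD < ±5%.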

[18] = biological target: T1, 17-beta-hydroxysteroid dehydrogenase type 1 (Homo sapiens); assay: Inhibition of 17beta-HSD1 over-expressed in homogenated HEK293 cells at 0.1 uM; type: cell-based; in short: as §6
MCF7 [19] = assay: Decrease in cell growth of estrogen-starved ER expressing MCF7 cells at 1 uM relative to control after 10 days; type: functional, cell-based; details: Homo sapiens; in short: as §1
T47D [20] = assay: Increase in cell growth of estrogen-starved ER expressing T47D cells at 1 uM relative to control after 10 days; type: functional, cell-based; details: Homo sapiens; in short: as §1
T47D [21] = assay: Increase in cell growth of estrogen-starved ER expressing T47D cells at 0.1 uM relative to control after 10 days; type: functional, Homo sapiens; in short: as §1
MCF7 [22] = assay: Increase in cell growth of estrogen-starved ER expressing MCF7 cells at 10 nM relative to control after 10 days; type: functional, Homo sapiens; in short: as §1
T47D [23] = assay: Increase in cell growth of estrogen-starved ER expressing T47D cells at 10 nM relative to control after 10 days; type: functional, Homo sapiens; in short: as §1

| SMILES | inhibition [3] | inhibition [4] | inhibition [5] | inhibition [6] | inhibition [7] | inhibition [8] | inhibition [9] | inhibition [10] | inhibition [11] | inhibition [12] | Activity [15] | inhibition [17] | inhibition [18] | other results |
| --- | --- | --- | --- | --- | --- | --- | --- | --- | --- | --- | --- | --- | --- | --- |
| CCCCN(C)C(=O)CCCCCC[C@@H]1C[C@@H]2[C@H](CC[C@]3(C)[C@@H](O)CC[C@@H]23)c2cc(OC)c(O)cc21 | 28% | 15% | 13% | 81% | 32% | 11% | 17% | 0% | 22% | 0% |  |  |  | Activity (MCF7 [1]): 1.1; Activity (MCF7 [2]): 1.7; Activity (T47D [13]): 2.3; Activity (T47D [14]): inactive |
| C[C@]12CC[C@@H]3c4ccc(O)cc4C=C[C@H]3[C@@H]1CC[C@@H]2O |  |  |  |  |  |  |  |  |  |  | inactive |  |  |  |
| CCCCN(C)C(=O)CCCCCC[C@@H]1C[C@@H]2[C@H](CC[C@]3(C)[C@@H](O)CC[C@@H]23)c2ccc(O)cc21 | 49% | 21% | 11% | 95% | 82% | 29% | 27% | 0% | 30% | 1% |  | 46% | 15% | Activity (T47D [16]): Active |
| CCCCN(C)C(=O)CCCCCC[C@@H]1C[C@@H]2[C@H](CC[C@]3(C)C(=O)CC[C@@H]23)c2ccc(O)cc21 | 31% | 20% | 8% | 92% | 57% | 19% | 31% | 7% | 40% | 0% |  | 23% | 12% | Activity (MCF7 [19]): Active |
| C[C@]12CC[C@@H]3c4ccc(O)cc4CC[C@H]3[C@@H]1CCC2=O | 83% | 38% | 8% | 93% | 85% | 36% | 0% | 0% | 0% | 0% |  | 59% | 19% |  |
| CCCCN(C)C(=O)CCCCCS[C@@H]1C[C@@H]2[C@H](CC[C@]3(C)[C@@H](O)CC[C@@H]23)c2ccc(O)cc21 | 63% | 45% | 11% | 95% | 82% | 31% | 25% | 9% | 22% | 0% |  | 74% | 33% | Activity (T47D [20]): Active; Activity (T47D [21]): 2.3; Activity (T47D [13]): 2.3 |
| C[C@]12CC[C@@H]3c4ccc(O)cc4[C@H](O)C[C@H]3[C@@H]1CC[C@@H]2O |  |  |  |  |  |  |  |  |  |  | inactive |  |  |  |
| CCCCN(C)C(=O)CCCCCC[C@H]1C[C@@H]2[C@H](CC[C@]3(C)[C@@H](O)CC[C@@H]23)c2ccc(O)cc21 | 15% | 11% | 3% | 74% | 21% | 9% | 24% | 11% | 30% | 1% |  | 17% | 9% |  |
| C[C@]12CC[C@@H]3c4ccc(O)cc4CC[C@H]3[C@@H]1CC[C@@H]2O [ESTRADIOL] |  |  |  |  |  |  |  |  |  |  |  |  |  | Activity (MCF7 [22]): 1.8; Activity (T47D [23]): 3 |
| CCCCN(C)C(=O)CCCCCC[C@H]1C[C@@H]2[C@H](CC[C@]3(C)C(=O)CC[C@@H]23)c2ccc(O)cc21 | 14% | 5% | 3% | 71% | 19% | 7% | 29% | 5% | 44% | 3% |  | 16% | 3% |  |
| C[C@]12CC[C@H]3C(=CCc4cc(O)ccc43)[C@@H]1CC[C@@H]2O |  |  |  |  |  |  |  |  |  |  | inactive |  |  |  |
| C[C@]12CC[C@@H]3c4ccc(O)cc4C(=O)C[C@H]3[C@@H]1CC[C@@H]2O |  |  |  |  |  |  |  |  |  |  | inactive |  |  |  |
